TRPC6 inhibitor = inhibitors of mouse TRPC6 channel; Q61143; 310,000 tested, 1.1% active; HEK293-TRPC6, membrane potential dye, ACh-evoked depolarization; active compounds read low; B-score at 10 µM;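 active = B-score under library mean minus 3 SD, initial fluorescence not abnormally high, positive integrated signal ratio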;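 also: B-score derived from integrated fluorescence ratio over the kinetic read; more negative B-score means stronger inhibition of depolarization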
Kir21 block = blocks the mouse Kir2.1 inward-rectifier potassium channel. B-score at 10 µM. HEK293-Kir2.1, FluxOR thallium flux fluorescence; active compounds read low. 310,000 tested, 0.85% active. P35561. AID 1672;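 active = fluorescence ratio B-score at or below minus 3 SD of library scores, with starting-brightness B-score within 2 SD, cut at about -4.2 in these data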;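 also: channel flux triggered by added potassium and thallium sulfate stimulus; B-score of peak minus minimum fluorescence over baseline after thallium stimulus; more negative B-score means stronger Kir2.1 block with less thallium influx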
Target sequence (P35561 whole entry, looked up): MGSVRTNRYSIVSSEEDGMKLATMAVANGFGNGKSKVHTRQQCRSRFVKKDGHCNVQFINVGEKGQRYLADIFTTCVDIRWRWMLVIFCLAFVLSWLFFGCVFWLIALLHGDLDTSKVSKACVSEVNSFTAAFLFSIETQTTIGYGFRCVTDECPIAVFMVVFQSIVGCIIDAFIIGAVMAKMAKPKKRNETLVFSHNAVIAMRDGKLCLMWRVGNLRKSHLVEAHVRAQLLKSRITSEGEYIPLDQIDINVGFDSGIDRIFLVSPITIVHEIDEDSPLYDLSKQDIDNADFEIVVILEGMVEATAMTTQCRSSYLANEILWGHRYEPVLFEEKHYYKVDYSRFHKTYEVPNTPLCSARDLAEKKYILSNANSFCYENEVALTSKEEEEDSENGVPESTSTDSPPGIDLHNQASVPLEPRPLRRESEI
TRPC4 potent = allosteric potentiators of mouse TRPC4 channel | Q9QUQ5 | HEK293 TRPC4beta/mu-opioid, DAMGO EC20, Fluo-4 Ca2+ flux; active compounds read high | B-score at 10 µM | 310,000 tested, 0.42% active | AID 2227;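 active = B-score of calcium response area above 5 SD of library B-scores, with initial fluorescence ratio within 5 SD of library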;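 also: B-score of integrated fluorescence ratio over time as area under calcium response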
TRPC6 activator = activates the mouse TRPC6 cation channel. HEK293-TRPC6 membrane potential dye fluorescence; active compounds read high. B-score at 10 µM. 310,000 tested, 0.13% active. AID 2550;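 active = B-score of the integrated fluorescence ratio above library mean plus 3 SD, and starting fluorescence ratio within library mean plus 5 SD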;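 also: higher score means more depolarization so channel activation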
TRPC4 act = TRPC4 (mouse) channel activation | Q9QUQ5 | HEK293 TRPC4beta/mu-opioid, Fluo4 calcium fluorescence; active compounds read high | B-score at 10 µM | 310,000 tested, 0.49% active;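 active = B-score above 5 SD of library B-scores, and initial fluorescence ratio not above library mean plus 5 SD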;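 also: positive B-score marks a calcium rise read as TRPC4 activation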
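Material: HEK293 stable line with TRPC4beta plus mu-opioid receptor; technique: Fluo4 calcium-sensitive dye fluorescence, kinetic, 1 Hz baseline; timing: Fluo4 dye loading 45 min at room temperature, 110 s recording; controls: assay buffer as low control, maximal DAMGO as high control; read-out: integrated baseline-normalised fluorescence ratio, converted to per-well B score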
TRPC4 block = inhibitors of mouse TRPC4 channel | Q9QUQ5 | HEK293 TRPC4beta/mu-opioid, DAMGO-evoked Fluo4 calcium flux; active compounds read low | B-score at 10 µM | 300,000 tested, 0.39% active;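 active = B-score over 3 SD under the library average, no early fluorescence shift, positive overall ratio signal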
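material = TRPC4beta/mu-opioid receptor HEK293 cell line | probe or stimulus = sequential submaximal and maximal DAMGO stimulation | compound dosing = one concentration per compound | measured by = Fluo4 Ca2+ flux fluorescence | evaluation = integrated fluorescence ratio relative to baseline, converted to per-well B score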
An asterisk follows results filed as active; i = inactive. Rows were chosen to be rich in hits. Some 2.9% of all compounds tested hit in one or more screens of this group.

SMILES	TRPC6 inhibitor	Kir21 block	TRPC4 potent	TRPC6 activator	TRPC4 act	TRPC4 block
CC(c1nnnn1C(C)(C)C)N(Cc1cccnc1)Cc1ccccc1Cl (stereo unspecified)	i	-4.3*	i	i	i	i
CCOc1cccc(CN2CCCC(CCC(=O)NCc3ccccc3F)C2)c1O (stereo unspecified)	i	-0.1	i	i	56*	i
COc1cc(OC)cc(C(=O)NC(=S)NNC(=O)[C@H]2C[C@@H]2c2ccccc2)c1	i	0.93	i	i	192*	i
COCCNc1cc(C)nc2cc(-c3ccc(C)cc3)nn12	i	0.73	i	i	i	i
COc1ccc(C(=O)NC2CCN(CC(=O)N3CCCCC3)CC2)cc1	i	-0.11	i	i	i	i
O=C1/C(=C/c2ccc([N+](=O)[O-])cc2)C=C(c2ccccc2)N1c1ccc(O)cc1	-5.2*	1.5	i	i	i	i
Cc1nnc(C)c2c(C)n(C(c3ccccc3)c3ccccc3)c(C)c12	i	-4.5*	i	i	i	i
O=[N+]([O-])c1ccc(N2CCN(C(=S)Nc3ccc(F)cc3F)CC2)cc1	i	0.65	i	i	i	i
Cc1ccc(C(CNS(=O)(=O)c2ccc(Br)cc2)N2CCN(C)CC2)cc1 (stereo unspecified)	i	-4	i	i	i	i
CCN(CC)CCCNC(=O)c1cc2c(=O)n(C)c3ccccc3c2n1C	i	0.03	i	i	i	i
CN(C)CCCN(Cc1cc2cc3c(cc2[nH]c1=O)OCO3)C(=S)NCc1ccco1	i	-0.75	i	i	i	-6*
CCN1C(=O)/C(=C/N2CC(C)CC(C)C2)SC1=S (stereo unspecified)	i	2	i	i	i	i
CCc1ccc(OCC(=O)Nc2ccc3c(c2)OCCO3)cc1	i	-4.7*	i	i	i	i
CCN1C(=O)/C(=C/C=C2/Sc3ccc4ccccc4c3N2CCO)SC1=S	i	0.56	i	i	i	i
Cc1ccc(C)c(NC(=O)CCc2nnc3ccc(N4CCCC4)nn23)c1	i	0.84	i	i	i	i
CCOc1ccc(N2C(=O)CC(N3CCN(C4CCc5ccccc5C4)CC3)C2=O)cc1 (stereo unspecified)	i	0.54	14*	i	i	i
CC1(C)CC2CC(C)(CN2CC(O)COc2ccccc2)C1 (stereo unspecified)	i	-0.85	i	i	i	-9*
S=C(NCCc1ccccn1)NC1CCCCC1	i	0.01	i	i	97*	i
CC(C)c1ccccc1OCCCN1CCCC1	i	-0.9	i	i	i	i
Cc1ccc(C(=O)O)cc1-n1c(=O)n(Cc2ccccc2)c(=O)c2[nH]cnc21	i	0.84	i	i	i	i
Cc1ccc(OCC(=O)N2N=C(C(F)(F)F)CC2(O)C(C)(C)C)cc1C (stereo unspecified)	i	-4.2*	i	i	i	i
NCCC(=O)N1c2ccccc2Sc2ccc(Cl)cc21	i	-4.8*	i	i	i	i
CCOC(=O)C1(Cc2cccc(OC)c2)CCN(Cc2ccc3c(c2)OCCO3)CC1	i	-1.5	i	i	56*	i
CC(=O)c1ccc(Nc2nc(C)cc(C)n2)cc1	i	0.59	i	i	i	i
CCOC(=O)c1c(CN(C)C)oc2cc(CN(C)C)c(O)c(CSc3ccccc3)c12	i	-1.1	i	i	i	i
SMILES	TRPC6 inhibitor	Kir21 block	TRPC4 potent	TRPC6 activator	TRPC4 act	TRPC4 block
CSCCC(=O)N1CCC(n2nccc2NC(=O)CCc2ccccc2)CC1	i	0.55	i	i	i	i
O=C(CNc1cccc(F)c1)N1CCc2ccccc2C1	i	-0.7	i	i	i	i
O=C(Nc1ccc(Br)cn1)c1cccc2c1-c1ccccc1C2=O	i	0.31	i	i	i	i
CC(C)(C)c1ccc(C(=O)NC(=S)NNC(=O)c2cccs2)cc1	i	0.83	i	i	339*	i
Cc1ccc(OCCCCN(C)Cc2ccccc2)c(Br)c1	i	-13*	i	i	i	i
CCOCCCn1c(=S)[nH]c2cc(C(=O)NCCCN(CC)CC)ccc2c1=O	i	-2	24*	i	i	i
Cn1c(SCc2cc(=O)n3cc(Br)ccc3n2)nnc1C1COc2ccccc2O1 (stereo unspecified)	i	-1.6	i	i	i	i
O=C(c1cc(-c2ccccc2Cl)nc2ccccc12)N1CCOCC1	i	0.1	i	i	i	i
Cc1ccccc1NC(=O)CNc1ccc(Cl)c(C(F)(F)F)c1	i	1.1	i	i	i	i
Cc1ccc(C)c(CSCc2nc3ccccc3[nH]2)c1	i	-8.4*	i	i	i	i
CCOC(=O)C1(CCCc2ccccc2)CCN(Cc2nccn2CC)CC1	i	-2.9	i	i	i	i
Cc1ccc(OCCOCCN(C)C)c(Cl)c1	i	0.92	i	i	i	i
CC(O)CNc1nc2ccccc2n1CC(=O)NCCc1ccc(Cl)cc1 (stereo unspecified)	i	-1.4	i	i	i	i
C/C=C/c1ccc(OCC(O)CN(C)Cc2ccc(SC)cc2)c(OC)c1 (stereo unspecified)	i	-11*	i	i	i	i
N=c1c(C(=O)NCc2ccco2)cc2c(=O)n3ccccc3nc2n1Cc1ccc(Cl)cc1	i	0.6	13*	i	i	i
CCCC(C)NCC(=O)Nc1ccccc1-c1ccccc1 (stereo unspecified)	i	-4.5*	i	i	i	i
CCC(C(=O)Nc1ccccc1)c1ccccc1 (stereo unspecified)	i	-0.73	i	i	i	i
C(=C\c1ccccc1)/CSc1nnc(-c2ccncc2)n1Cc1ccco1	i	-5.1*	i	i	i	i
COc1ccc(-n2cc(CN(C)C(C)c3ccncn3)c(-c3cccc(F)c3)n2)cc1 (stereo unspecified)	i	0.14	i	i	i	-8*
c1cnc(N2CCN(c3cnccn3)CC2)nc1	i	-1.5	28*	i	i	i

Screens from PubChem.
